Calls of active or inactive are those of the source. The calls are words filed in the database; no cut-off is given here.

In one data set the test system is L1210. Put plainly: Antitumor activity against mouse L1210 cells allografted in C3H/DBA2F1 hybrid mouse assessed as maximum increase of host life span administered as ip for 5 days relative to control. Format: functional. In a few lines:
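Mice (C3H/DBA2 F1 hybrid, 18.5–22.5 g; six per dose level) were inoculated ip with 10^5 L1210 cells. Ip treatment ran once daily on days 1–5, starting 24 h after inoculation, in 0.2 mL per dose. Doses were spaced 0.09 log units apart. ILS = T/C% − 100, significant if above 25%. Significant ILS values were regressed on log dose, and ILSmax was read at the LD10.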

Another data set relates to Mus musculus. Briefly: Toxicity in ip dosed C3H/DBA2F1 hybrid mouse allografted with mouse L1210 cells administered for 5 days measured up to 8 days. The following applies: in vivo. Format: organism-based. In a few lines: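 C3H/DBA2 F1 hybrid mice (18.5–22.5 g) bearing ip 10^5 L1210 cells were dosed ip once daily for 5 days, starting 24 h after inoculation, at 0.2 mL per dose. Doses were spaced 0.05 log units apart. Deaths before day 8 were taken as drug toxicity, and the dose lethal to 10% of animals (LD10) was derived.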

Data set [1] is described as follows: Logarithmic function of the retardation factor value of compound by reverse phase chromatography analysis. Format: physicochemical. The procedure, abridged:
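Lipophilic-hydrophilic balance read by reversed-phase TLC, using a system described in an earlier report. R_m is calculated as log(1/R_f − 1). Each quoted figure is the mean of at least three determinations.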

For `CCCS(=O)(=O)Nc1ccc(Nc2c3ccccc3nc3cc(NC(C)=O)ccc23)cc1`, in the data set with L1210, the ILSmax came to 115% and the “log(ILSmax)” value stood at 2.06. Further, in the data set on Mus musculus, the LD10 is 33 mg/kg. Further, the Rm in data set [1] is 0.3.
Turning to `CC(=O)Nc1ccc2c(Nc3ccc(C(=O)O)cc3)c3ccccc3nc2c1.Cl`, in the data set on L1210, the ILSmax result was “inactive”. Also, the LD10 in the data set on Mus musculus was above 500 mg/kg. This compound returned a Rm in data set [1] of 0.15.
As to `CN(C)C(=O)CCCc1ccc(Nc2c3ccccc3nc3ccccc23)cc1.Cl`, in the data set with L1210, the “log(ILSmax)” value was below 1.3. This compound had an LD10 in the data set on Mus musculus of 52 mg/kg. Further, in data set [1], the Rm was 0.68.
Regarding `NS(=O)(=O)CCc1ccc(Nc2c3ccccc3nc3ccccc23)cc1`, in the data set on L1210, the ILSmax turned out to be 68% and the “log(ILSmax)” value worked out at 1.83. The same compound yielded an LD10 with Mus musculus of 80 mg/kg. The compound also had a Rm in data set [1] of -0.2.
For `CNc1ccc2c(Nc3ccc(OCCCC(=O)O)cc3)c3ccccc3nc2c1.Cl`, in that order: 30%, above 1.48, above 500 mg/kg and 0.61.
For `Cl.O=C(O)CCCCCCCCc1ccc(Nc2c3ccccc3nc3ccccc23)cc1`, in that order: 72%, 1.86, 100 mg/kg and 0.85.
With `CCCCCCS(=O)(=O)Nc1ccc(Nc2c3ccccc3nc3ccccc23)cc1.Cl`, the ILSmax in the data set on L1210 worked out at 35%. In the data set on Mus musculus, this compound yielded an LD10 of 120 mg/kg. The Rm in data set [1] was found to be 0.75.
In the case of `Cl.O=C(O)CCCCCCCCCc1ccc(Nc2c3ccccc3nc3ccccc23)cc1`, in the data set with L1210, the ILSmax is 75% and the “log(ILSmax)” value turned out to be 1.88. For the same compound, in the data set with Mus musculus, the LD10 is 75 mg/kg. Further, the Rm in data set [1] worked out at 0.86.

These data come from ChEMBL document CHEMBL3244004, “Potential antitumor agents. 27. Quantitative structure--antileukemic (L1210) activity relationships for the omega-[4-(9-acridinylamino)phenyl]alkanoic acids” (J Med Chem, 1978).
